Measurements taken from ChEMBL document CHEMBL3352548, “Small-molecule suppression of β-lactam resistance in multidrug-resistant gram-negative pathogens” (J Med Chem, 2014).
Converted amounts (≈) assume the structure as drawn. The source made the active and inactive calls. The calls are words filed in the database; no cut-off is given here.

What was measured:
[1] = system: Pseudomonas aeruginosa; assay: Antibacterial activity against Pseudomonas aeruginosa PA53 assessed as fold reduction in meropenem MIC at 60 uM after 16 hrs by microdilution method; type: functional
Procedure, shortened: (§1)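 MIC of each compound alone was determined first. Antibiotic MICs (imipenem or meropenem for A. baumannii; ceftazidime or meropenem for P. aeruginosa) were then measured with compound at fixed sub-MIC concentrations. Fold reduction is MIC without compound divided by MIC with compound.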

[2] = system: Pseudomonas aeruginosa; assay: Antibacterial activity against Pseudomonas aeruginosa PA53 assessed as complete inhibition of bacterial growth after 16 hrs by microdilution method; type: functional; conditions: PA53, 16 h; procedure, shortened: as §1
[3] = system: Acinetobacter baumannii; assay: Antibacterial activity against Acinetobacter baumannii ATCC BAA-1605 assessed as fold reduction in imipenem MIC at 60 uM after 16 hrs by microdilution method; type: functional; procedure, shortened: as §1
[4] = system: Acinetobacter baumannii; assay: Antibacterial activity against Acinetobacter baumannii ATCC BAA-1605 assessed as complete inhibition of bacterial growth after 16 hrs by microdilution method; type: functional; conditions: ATCC BAA-1605, 16 h; procedure, shortened: as §1
[5] = system: Acinetobacter baumannii; assay: Antibacterial activity against Acinetobacter baumannii ATCC BAA-1605 assessed as fold reduction in meropenem MIC at 60 uM after 16 hrs by microdilution method; type: functional; procedure, shortened: as §1
[6] = system: Pseudomonas aeruginosa; assay: Antibacterial activity against Pseudomonas aeruginosa PA53 assessed as fold reduction in ceftazidime MIC at 60 uM after 16 hrs by microdilution method; type: functional; procedure, shortened: as §1
[7] = system: Acinetobacter baumannii; assay: Antibacterial activity against Acinetobacter baumannii ATCC BAA-1605 assessed as fold reduction in imipenem MIC at 30 uM after 16 hrs by microdilution method; type: functional; procedure, shortened: as §1
[8] = system: Acinetobacter baumannii; assay: Antibacterial activity against Acinetobacter baumannii ATCC BAA-1605 assessed as fold reduction in meropenem MIC at 30 uM after 16 hrs by microdilution method; type: functional; procedure, shortened: as §1
[9] = system: Pseudomonas aeruginosa; assay: Antibacterial activity against Pseudomonas aeruginosa PA53 assessed as reduction in meropenem MIC at 60 uM after 6 hrs by time kill assay; type: functional, organism-based
[10] = system: Acinetobacter baumannii; assay: Antibacterial activity against Acinetobacter baumannii ATCC BAA-1605 assessed as reduction in meropenem MIC at 60 uM after 6 hrs by time kill assay; type: functional
[11] = system: Pseudomonas aeruginosa; assay: Antibacterial activity against Pseudomonas aeruginosa PA53 assessed as reduction in CFU at 60 uM after 6 hrs by time kill assay; type: functional
Procedure, shortened: (§2)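 Time-kill: cultures were grown at 37 °C with shaking with compound (15 μM for BAA-1605, 60 μM for PA53), meropenem (1–32 μg/mL for BAA-1605, 1–64 μg/mL for PA53), or both. Samples taken at 2, 4, 6, 8 and 24 h were serially diluted in CAMHB, plated on nutrient agar, incubated overnight at 37 °C, and colonies counted.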

[12] = system: Acinetobacter baumannii; assay: Antibacterial activity against Acinetobacter baumannii ATCC BAA-1605 assessed as reduction in CFU at 60 uM after 6 hrs by time kill assay; type: functional, organism-based
[13] = system: Pseudomonas aeruginosa; assay: Antibacterial activity against Pseudomonas aeruginosa PA53 assessed as reduction in CFU at 4 ug/ml after 6 hrs by time kill assay; type: functional; procedure, shortened: as §2
[14] = system: Pseudomonas aeruginosa; assay: Antibacterial activity against Pseudomonas aeruginosa PA53 assessed as reduction in CFU at 1 ug/ml after 6 hrs by time kill assay; type: functional; procedure, shortened: as §2
[15] = system: Acinetobacter baumannii; assay: Antibacterial activity against Acinetobacter baumannii ATCC BAA-1605 assessed as reduction in CFU at 4 ug/ml after 6 hrs by time kill assay; type: functional; procedure, shortened: as §2
[16] = system: Acinetobacter baumannii; assay: Antibacterial activity against Acinetobacter baumannii ATCC BAA-1605 assessed as reduction in CFU at 1 ug/ml after 6 hrs by time kill assay; type: functional; procedure, shortened: as §2
[17] = system: Pseudomonas aeruginosa; assay: Antibacterial activity against Pseudomonas aeruginosa PA53 assessed as fold reduction in meropenem MIC at 15 uM after 16 hrs by microdilution method; type: functional; procedure, shortened: as §1
[18] = system: Pseudomonas aeruginosa; assay: Antibacterial activity against Pseudomonas aeruginosa PA53 assessed as fold reduction in meropenem MIC at 30 uM after 16 hrs by microdilution method; type: functional; procedure, shortened: as §1
[19] = system: Acinetobacter baumannii; assay: Antibacterial activity against Acinetobacter baumannii ATCC BAA-1605 assessed as fold reduction in meropenem MIC at 15 uM after 16 hrs by microdilution method; type: functional; procedure, shortened: as §1
[20] = system: Pseudomonas aeruginosa; assay: Antibacterial activity against Pseudomonas aeruginosa PA53 assessed as fold reduction in ceftazidime MIC at 30 uM after 16 hrs by microdilution method; type: functional; procedure, shortened: as §1
[21] = system: Acinetobacter baumannii; assay: Antibacterial activity against Acinetobacter baumannii ATCC BAA-1605 assessed as fold reduction in imipenem MIC at 15 uM after 16 hrs by microdilution method; type: functional; procedure, shortened: as §1
[22] = system: Acinetobacter baumannii; assay: Antibacterial activity against Acinetobacter baumannii ATCC BAA-1605 assessed as fold reduction in imipenem MIC at 7.5 uM after 16 hrs by microdilution method; type: functional; procedure, shortened: as §1
[23] = system: Acinetobacter baumannii; assay: Antibacterial activity against Acinetobacter baumannii ATCC BAA-1605 assessed as fold reduction in meropenem MIC at 7.5 uM after 16 hrs by microdilution method; type: functional; procedure, shortened: as §1
[24] = system: Pseudomonas aeruginosa; assay: Antibacterial activity against Pseudomonas aeruginosa PA53 assessed as fold reduction in ceftazidime MIC at 15 uM after 16 hrs by microdilution method; type: functional; procedure, shortened: as §1

MIC [2] | MIC [4] | Structure (SMILES) | fold change (FC) [1] | fold change (FC) [5] | fold change (FC) [6] | other results
> 200 µM | > 200 µM | Cl.Nc1nc(-c2ccc(NC(=O)c3ccccc3F)cc2)c[nH]1 | 2 | 2 | 1 | fold change (FC) [3]: 1
200 µM | 100 µM | Cl.Nc1nc(-c2ccc(NC(=O)c3c(Cl)cc(Cl)cc3Cl)cc2)c[nH]1 | 4 |  | 1 | fold change (FC) [7]: 1; fold change (FC) [8]: 4
 | 100 µM | Nc1ncc(-c2ccc(NC(=O)/C=C/c3ccccc3)cc2)[nH]1 |  |  |  | 
> 200 µM | > 200 µM | Cl.Nc1nc(-c2ccc(NC(=O)c3ccc(Br)cc3)cc2)c[nH]1 | 2 | 16 | 1 | fold change (FC) [3]: 8
> 200 µM | > 200 µM | Cl.Nc1nc(-c2ccc(NC(=O)c3cccc(Br)c3)cc2)c[nH]1 | 4 | 16 | 16 | fold change (FC) [3]: 8
100 µM | 50 µM | Cl.Nc1nc(-c2ccc(NC(=O)c3ccc(C(F)(F)F)cc3)cc2)c[nH]1 |  |  |  | fold change (FC) [18]: 8; fold change (FC) [19]: 4; fold change (FC) [20]: 8; fold change (FC) [21]: 4
 | 200 µM | CCCCCc1ccc(C(=O)Nc2ccc(-c3cnc(N)[nH]3)cc2)cc1 |  |  |  | 
100 µM (≈ 31.4 µg/mL) | 200 µM | Nc1ncc(-c2ccc(NC(=O)c3cc(F)cc(F)c3)cc2)[nH]1 |  | 16 |  | fold change (FC) [18]: 2; fold change (FC) [3]: 8; fold change (FC) [20]: 1
 | 100 µM | CCCCCC(=O)Nc1cccc(-c2c[nH]c(N)n2)c1 |  |  |  | 
200 µM | 100 µM | Cl.Nc1nc(-c2ccc(NC(=O)c3cc(F)c(F)c(F)c3)cc2)c[nH]1 | 2 |  | 1 | fold change (FC) [7]: 8; fold change (FC) [8]: 8
200 µM | > 200 µM | Cl.Nc1nc(-c2ccc(NC(=O)c3ccc(F)cc3)cc2)c[nH]1 | 2 | 4 | 1 | fold change (FC) [3]: 2
> 200 µM | > 200 µM | Cl.Nc1nc(-c2ccc(NC(=O)c3c(F)c(F)c(F)c(F)c3F)cc2)c[nH]1 | 2 | 2 | 1 | fold change (FC) [3]: 1
> 200 µM | > 200 µM | Cl.Nc1nc(-c2ccc(NC(=O)c3ccc(Cl)cc3)cc2)c[nH]1 | 2 | 8 | 1 | fold change (FC) [3]: 4
50 µM | 25 µM | Cl.Nc1nc(-c2ccc(NC(=O)c3ccc(C(F)(F)F)c(F)c3)cc2)c[nH]1 |  |  |  | fold change (FC) [17]: 4; fold change (FC) [22]: 2; fold change (FC) [23]: 4; fold change (FC) [24]: 8
200 µM | > 200 µM | Cl.Nc1nc(-c2ccc(NC(=O)c3cccc(F)c3)cc2)c[nH]1 | 2 | 4 | 1 | fold change (FC) [3]: 2
 | 200 µM | CCCCCCC(=O)Nc1ccc(-c2cnc(N)[nH]2)cc1 |  |  |  | 

The remaining lines, values behind:

Structure (SMILES) | MIC [2] | MIC [4] | fold change (FC) [1] | fold change (FC) [5] | fold change (FC) [6] | other results
Cl.Nc1ncc(-c2ccc(NC(=O)c3cccc(Cl)c3Cl)cc2)[nH]1 |  |  | 1 | 2 |  | Activity [9]: inactive; fold change (FC) [10]: 2; Activity [11]: inactive; Activity [12]: inactive
C[C@@H](O)[C@H]1C(=O)N2C(C(=O)O)=C(S[C@@H]3CN[C@H](C(=O)N(C)C)C3)[C@H](C)[C@H]12 [MEROPENEM] |  | 32 µg/mL |  |  |  | fold change (FC) [13]: 0.2; fold change (FC) [14]: 0.2; fold change (FC) [15]: <0.1; fold change (FC) [16]: <0.1
Cl.Nc1ncc(-c2ccc(NC(=O)c3cccc(I)c3)cc2)[nH]1 |  |  | 1 | 8 |  | 
Cl.Nc1ncc(-c2ccc(NC(=O)c3ccc(Br)cc3F)cc2)[nH]1 |  |  | 1 | 2 |  | 
Cl.Nc1ncc(-c2ccc(NC(=O)c3ccc(F)c(Cl)c3)cc2)[nH]1 |  |  |  |  |  | fold change (FC) [17]: 1; fold change (FC) [8]: 4
Cl.Nc1ncc(-c2ccc(NC(=O)c3ccc(Cl)cc3Cl)cc2)[nH]1 |  |  | 1 | 4 |  | 
C[C@@H](O)[C@H]1C(=O)N2C(C(=O)O)=C(SCCNC=N)C[C@H]12 [IMIPENEM ANHYDROUS] |  | 16 µg/mL |  |  |  | 
Cl.Nc1ncc(-c2ccc(NC(=O)c3cc(Br)cc(Br)c3)cc2)[nH]1 |  |  | 1 |  |  | fold change (FC) [8]: 4
Cl.Nc1ncc(-c2ccc(NC(=O)c3ccc(Cl)c(Cl)c3)cc2)[nH]1 |  |  |  |  |  | fold change (FC) [18]: 1; fold change (FC) [8]: 64
CCCCCCc1ccc(-c2c[nH]c(N)n2)cc1 |  | 100 µM |  |  |  | 
Cl.Nc1ncc(-c2ccc(NC(=O)c3ccc(I)cc3)cc2)[nH]1 |  |  | 1 | 2 |  | 
Cl.Nc1ncc(-c2ccc(NC(=O)c3cc(I)c(I)c(I)c3)cc2)[nH]1 |  |  | 1 | 2 |  | 
